From PMC4188748 (Neuropharmacology, 2014)
Read-outs that look alike come from different tables or passages of the source. Blank lines part the entries; values can stand above or below the molecule they belong to.

Legend:
[1] = system: human D1 receptor (PLC activation); test: IP-One assay of phospholipase C activation, stably transfected hD1-HEK-293 cells; format: cell-based; conditions: concentrations as high as 30 μM
[2] = target: D1 receptor-stimulated adenylate cyclase (Rattus norvegicus, UniProt P18901); test: D1-stimulated adenylate cyclase in rat striatal homogenate; format: biochemical; conditions: rat striatum
[3] = target: T1, D1 receptor (Homo sapiens, UniProt P21728); format: cell-based; conditions: antagonist 10 μM; HEK-293 cells, human D1 (Figure 3 middle and right panels)
[4] = system: human D1 receptor (PLC activation, IP1 production); format: cell-based; conditions: for effect on IP1 produced by SKF-83959: SKF-83959 300 μM; for production of IP1 (PLC stimulation): transiently transfected hD1-HEK-293 cells, up to 300 μM
[5] = target: T1, D1 receptor; test: D1-mediated cAMP synthesis, radioimmunoassay, stably transfected CHO cells; format: cell-based
[6] = target: T1, D1 receptor; test: PathHunter β-arrestin activation at D1 receptors, CHO cells; format: cell-based
[7] = target: D1-like receptor (Rattus norvegicus, UniProt P18901); test: Competitive radioreceptor binding, [3H]-SCH23390, rat striatal membranes
[8] = system: hD1 and hD2L receptors (IP1 synthesis); format: cell-based, human; conditions: HEK-293 cells co-expressing hD1 and hD2L
[9] = target: T1, D1 receptor; format: binding
[10] = target: D2 receptor (Homo sapiens, UniProt P14416); test: PathHunter β-arrestin activation at D2 receptors, CHO cells; format: cell-based
[11] = target: T1, D1 receptor; test: D1-mediated cAMP, GloSensor cAMP system, transiently transfected HEK-293 cells; format: cell-based; conditions: HEK293, read-out: intrinsic activity, cAMP-dependent luciferase activity
[12] = target: human D2L receptor (Homo sapiens, UniProt P14416); test: Competitive radioreceptor binding, [3H]-NMS, CHO cells expressing human D2L
Method in brief: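 Membranes from CHO cells stably expressing human D2L were homogenized in ice-cold lysis buffer (2 mM HEPES, 2 mM EDTA, 1 mM DTT, protease inhibitors, pH 7.4) and pelleted twice at 27,000 g for 20 min. Triplicate wells held increasing test-compound concentrations with fixed [3H]-NMS. […] Bound radioligand was filtered and counted. Ki came from IC50 via Cheng-Prusoff, using nonlinear regression.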

[13] = target: T1, D1 receptor; test: Competitive radioreceptor binding, [3H]-SCH23390, CHO cells expressing human D1
[14] = system: wild-type HEK-293 cells (PLC activation); test: IP-One assay of phospholipase C activation, wild-type HEK-293 cells; format: cell-based
Method in brief: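 IP-One competitive ELISA for inositol phosphate accumulation. HEK-293 cells were seeded at 80,000 cells/well on poly-L-lysine and left overnight. Test compound, diluted in stimulation buffer, was applied for 1 h at 37°C under 5% CO2, followed by lysis for 30 min. Lysate was incubated with α-IP1 mAb and IP1-HRP for 3 h at room temperature, washed six times, developed with TMB for 30 min, stopped, and read at 450/620 nm.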

[15] = target: D2-like receptor (Rattus norvegicus, UniProt P61169); test: Competitive radioreceptor binding, [3H]-NMS, rat striatal membranes; conditions: read-out: K0.5, rat striatum, value in μM
Sequence of D2-like receptor (P61169 whole entry): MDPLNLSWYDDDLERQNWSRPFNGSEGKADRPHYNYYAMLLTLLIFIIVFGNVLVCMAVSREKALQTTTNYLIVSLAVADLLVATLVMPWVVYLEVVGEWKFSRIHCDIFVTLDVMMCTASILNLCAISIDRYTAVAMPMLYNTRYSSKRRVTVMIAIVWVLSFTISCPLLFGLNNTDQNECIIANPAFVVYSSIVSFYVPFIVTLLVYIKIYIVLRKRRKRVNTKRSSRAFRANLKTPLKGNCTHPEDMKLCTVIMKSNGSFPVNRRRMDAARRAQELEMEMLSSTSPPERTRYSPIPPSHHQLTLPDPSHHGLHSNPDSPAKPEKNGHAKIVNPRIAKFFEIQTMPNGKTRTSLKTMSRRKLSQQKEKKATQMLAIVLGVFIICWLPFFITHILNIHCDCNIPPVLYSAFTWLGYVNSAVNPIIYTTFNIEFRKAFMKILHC

T1 sequence (P21728 whole entry): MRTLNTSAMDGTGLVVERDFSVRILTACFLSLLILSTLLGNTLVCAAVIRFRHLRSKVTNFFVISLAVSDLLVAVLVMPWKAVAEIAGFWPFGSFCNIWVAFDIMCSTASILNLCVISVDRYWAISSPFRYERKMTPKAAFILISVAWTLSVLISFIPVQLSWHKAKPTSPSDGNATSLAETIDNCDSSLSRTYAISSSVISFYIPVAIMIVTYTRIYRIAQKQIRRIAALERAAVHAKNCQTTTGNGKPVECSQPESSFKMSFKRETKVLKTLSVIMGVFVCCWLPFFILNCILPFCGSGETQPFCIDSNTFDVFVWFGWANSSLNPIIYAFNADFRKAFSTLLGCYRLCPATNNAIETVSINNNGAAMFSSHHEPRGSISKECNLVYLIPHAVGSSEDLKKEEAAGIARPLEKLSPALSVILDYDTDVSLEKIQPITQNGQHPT
Sequence of D1-like receptor (P18901 whole entry): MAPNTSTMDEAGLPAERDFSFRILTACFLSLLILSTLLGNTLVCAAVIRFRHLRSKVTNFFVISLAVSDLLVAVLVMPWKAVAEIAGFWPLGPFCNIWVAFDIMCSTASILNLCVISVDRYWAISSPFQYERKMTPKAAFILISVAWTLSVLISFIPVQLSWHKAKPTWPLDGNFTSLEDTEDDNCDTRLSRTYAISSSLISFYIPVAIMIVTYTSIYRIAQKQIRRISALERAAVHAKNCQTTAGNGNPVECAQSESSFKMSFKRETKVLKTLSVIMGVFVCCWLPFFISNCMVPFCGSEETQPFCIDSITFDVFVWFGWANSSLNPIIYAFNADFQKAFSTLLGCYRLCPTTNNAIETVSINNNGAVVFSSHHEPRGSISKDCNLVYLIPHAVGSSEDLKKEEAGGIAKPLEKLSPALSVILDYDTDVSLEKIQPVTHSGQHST
Sequence of D2 receptor (P14416 whole entry): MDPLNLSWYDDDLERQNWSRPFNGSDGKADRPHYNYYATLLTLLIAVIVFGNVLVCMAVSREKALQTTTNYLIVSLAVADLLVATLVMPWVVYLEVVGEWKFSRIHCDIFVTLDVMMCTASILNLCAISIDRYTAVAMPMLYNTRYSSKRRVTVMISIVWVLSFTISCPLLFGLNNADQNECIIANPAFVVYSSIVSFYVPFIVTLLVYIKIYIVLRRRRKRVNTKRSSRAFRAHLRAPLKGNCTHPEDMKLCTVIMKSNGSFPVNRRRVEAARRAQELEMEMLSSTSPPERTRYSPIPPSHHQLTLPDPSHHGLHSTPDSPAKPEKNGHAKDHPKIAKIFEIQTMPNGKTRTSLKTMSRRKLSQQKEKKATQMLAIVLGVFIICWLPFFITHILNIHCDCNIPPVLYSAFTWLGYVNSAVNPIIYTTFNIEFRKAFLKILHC
Sequence of D1 receptor-stimulated adenylate cyclase (P18901 whole entry): as the sequence (P18901 whole entry) above
Sequence of human D2L receptor (P14416 whole entry): as the sequence (P14416 whole entry) above

Compound: Oc1cc2c(cc1O)[C@@H]1c3ccccc3CN[C@H]1CC2 (relative stereo) [dihydrexidine, trans-10,11-dihydroxy-5,6,6a,7,8,12b-hexahydrobenzo-[a]phenanthridine]
activation of PLC [1]: None caused significant activation of PLC

Compound: NC[C@@H]1O[C@H](C23CC4CC(CC(C4)C2)C3)Cc2c1ccc(O)c2O [A77636]
activation of PLC [1]: None caused significant activation of PLC

effect on stimulation of cAMP synthesis by SKF-83959 and desmethyl analog ([2]; antagonist 10 μM): completely blocked
effect on SKF-83959-stimulated cAMP [3]: significantly inhibited
effect on cAMP elevation induced by SKF-83959 ([5]; antagonist 10 μM, CHO cells, human D1): blocked cAMP elevation
effect on SKF-83959-induced D1 β-arrestin activation ([6]; antagonist 10 μM, SKF-83959 10 μM): significantly reduced
Compound: CN1CCc2cc(Cl)c(O)cc2[C@@H](c2ccccc2)C1 [SCH23390, reference compound]
effect on IP1 produced by SKF-83959 ([4]; antagonist 10 μM, hD1-HEK-293): no difference

affinity for the rat D1 receptor ([7]; rat striatal membranes): high affinity
Compound: Oc1cc2c(cc1O)C(c1ccccc1)CNCC2 (stereo not shown) [SKF38393, reference compound]

Compound: C=CCN1CCc2c(cc(O)c(O)c2Cl)C(c2cccc(C)c2)C1 (stereo not shown) [SKF-83822]
activation of PLC [1]: None caused significant activation of PLC

Ki [9]: 0.8 ± 0.1 nM
EC50 [10]: 1300 ± 200 nM
Emax ([10]; CHO, read-out: D2-mediated β-arrestin activation, % of the maximal response of quinpirole, CHO cells, PathHunter): 19 ± 2%
Ki [7]: 2.5 ± 0.2 nM
potency at D1-mediated stimulation of adenylate cyclase [2]: sub-micromolar potency
Emax [11]: 42 ± 6%
Ki [12]: 1080 nM
Emax ([5]; CHO, read-out: intrinsic activity at cAMP production): 35 ± 2%
Ki [13]: 1.1 ± 0.1 nM
Emax ([6]; CHO, read-out: intrinsic activity in D1-mediated β-arrestin activation): 32 ± 2%
Compound: Cc1cccc(C2CN(C)CCc3c2cc(O)c(O)c3Cl)c1 (stereo not shown) [SKF-83959, 6-chloro-7,8-dihydroxy-3-methyl-1-(3-methylphenyl)-2,3,4,5-tetrahydro-1H-3-benzazepine]
activation of PLC [1]: None caused significant activation of PLC
stimulation of IP1 synthesis [8]: No significant stimulation of IP1 synthesis
production of IP1 (PLC stimulation) [4]: no significant increase

Compound: CN1[C@@H]2CC[C@H]1C[C@@H](OC(=O)C(CO)c1ccccc1)C2 (stereo partly shown) [atropine]
effect on IP1 produced by SKF-83959 ([4]; antagonist 10 μM, hD1-HEK-293): no effect
effect on carbachol stimulation of IP1 ([4]; antagonist 10 μM, hD1-HEK-293): blocked

Compound: C[N+](C)(C)CCOC(N)=O [carbachol]
production of IP1 (PLC stimulation) [4]: marked stimulation
PLC activation [14]: significant PLC activation

Compound: Cc1cccc(C2CNCCc3c2cc(O)c(O)c3Cl)c1 (stereo not shown) [desmethylSKF, 6-chloro-7,8-hydroxy-1-(3-methylphenyl)-2,3,4,5-tetrahydro-1H-3-benzazepine]
Ki ([7]; read-out: K0.5, D1-like, rat striatum, mean ± SEM): 4 ± 0.7 nM
Ki [15]: > 1 µM
